# Data reported in paper PMC2885539 (Archives of biochemistry and biophysics, 2010).
# Entries after “also recorded” stand apart in the source; their conditions may differ.
# Experiments:
# [1] = intra-articular injection, ref [47]; cited from earlier work
# [2] = cited from earlier work
# [3] = Calculated diffusion times and temperature effect
# [4] = Solute properties; assay type: physicochemical; conditions: known charge of the trivalent peptide
# [5] = Equilibrium uptake / competitive binding in adult bovine cartilage; conditions: labeled vs unlabeled Pf-pep
# [6] = Net charge estimated by fitting Donnan equilibrium theory to uptake data; assay type: physicochemical, bovine; conditions: average of individual explants, mean ± SD, n = 68
# How it was run: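 Bovine cartilage disks (3-mm, L1/L2) equilibrated 48 h at 4°C in PBS with 0.1% BSA, 0.01% NaN₃ and protease inhibitors containing ¹²⁵I-labelled peptide. Disk and bath counted by gamma counter. Uptake ratio: tissue concentration per water weight over bath concentration. sGAG measured by DMMB after proteinase-K digestion. Z is the exponent of a power-law relating peptide uptake to Na⁺ partitioning calculated from each specimen's GAG density.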
# [7] = ref [17], [18]; cited from earlier work
# [8] = vs native BSA, ref [21]–[23]; cited from earlier work
compound,measurement,setting,value
O=C(O)Cc1ccccc1Nc1c(Cl)cccc1Cl [diclofenac],clearance time from synovial fluid,[1],1 to 5 h
CN(C)c1ccc2c(-c3ccccc3C(=O)[O-])c3ccc(N(C)C)cc3[o+]c2c1 [tetramethylrhodamine],effect of static compression on diffusivity,"[2]; TMR, ref [49], [50]",reduced the diffusivities
Arg-Tyr-Lys-Arg-Thr [Pf-pep],characteristic time lag L^2/6D,"[3]; L = 1 mm, D ~1×10^−6 cm^2/s",~ 27 min
same,factor of increase of diffusion coefficient at 37°C,"[3]; Stokes-Einstein relation, from room temperature to 37°C",~ 1.4
same,diffusion time constant δ^2/(π^2D),"[3]; δ = 400 μm, D ~1×10^−6 cm^2/s",~ 2.7 min
same,known net charge,[4],+3
same,binding to sites within cartilage,[5],negligible binding; also recorded: little or no binding of Pf-pep to sites within the tissue; also recorded: did not show measurable binding to the negatively charged GAG chains in cartilage
same,average net charge Z,[6],+3.07 ± 0.74
O=C(O)c1ccccc1O [salicylate],clearance time from synovial fluid,[1],1 to 5 h
insulin-like growth factor-1 [IGF-1],binding to IGFBPs in cartilage ECM,[7],binds to specific IGF binding proteins (IGFBPs)
cationized bovine serum albumin (BSA): cationized bovine serum albumin,uptake and retention in murine cartilage,[8],increased uptake and prolonged retention via binding within murine cartilage compared to native BSA
OC[C@H]1OC(O)[C@H](O)[C@@H](O)[C@@H]1O (stereo partly drawn) [glucose],variation of diffusivity with tissue depth,[2]; ref [42],did not vary significantly with tissue depth
